Measured values taken from ChEMBL document CHEMBL4052773, “Synthesis and diabetic neuropathic pain-alleviating effects of 2N-(pyrazol-3-yl)methylbenzo[d]isothiazole-1,1-dioxide derivatives” (Bioorg Med Chem, 2017).
pIC50: −log10 of the molar value. Activity calls are given as the source filed them. The calls are words filed in the database; no cut-off is given here.

Tests used:
[1] = Stability in human liver microsomes assessed as parent compound remaining at 1 uM after 30 mins in presence of NADPH by LC-MS/MS analysis; format: ADME, microsome; settings: read-out: Stability
Procedure, shortened: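 Test compound at 1 μM was incubated with pooled human liver microsomes in potassium phosphate buffer with 1.2 mM NADPH at 37 °C for 30 min. The reaction was stopped with cold acetonitrile containing internal standard. Supernatant was analysed by LC-MS/MS for % remaining.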

[2] = target: T1, Voltage-dependent T-type calcium channel subunit alpha-1H (Homo sapiens, UniProt O95180); assay: Inhibition of Cav3.2 alpha1H (unknown origin) expressed in HEK293 cells assessed as reduction in KCl-induced depolarization mediated intracellular Ca2+ level at 10 uM by fluo3/AM based high throughput screening assay relative to control; format: cell-based
T1 sequence (O95180 whole entry): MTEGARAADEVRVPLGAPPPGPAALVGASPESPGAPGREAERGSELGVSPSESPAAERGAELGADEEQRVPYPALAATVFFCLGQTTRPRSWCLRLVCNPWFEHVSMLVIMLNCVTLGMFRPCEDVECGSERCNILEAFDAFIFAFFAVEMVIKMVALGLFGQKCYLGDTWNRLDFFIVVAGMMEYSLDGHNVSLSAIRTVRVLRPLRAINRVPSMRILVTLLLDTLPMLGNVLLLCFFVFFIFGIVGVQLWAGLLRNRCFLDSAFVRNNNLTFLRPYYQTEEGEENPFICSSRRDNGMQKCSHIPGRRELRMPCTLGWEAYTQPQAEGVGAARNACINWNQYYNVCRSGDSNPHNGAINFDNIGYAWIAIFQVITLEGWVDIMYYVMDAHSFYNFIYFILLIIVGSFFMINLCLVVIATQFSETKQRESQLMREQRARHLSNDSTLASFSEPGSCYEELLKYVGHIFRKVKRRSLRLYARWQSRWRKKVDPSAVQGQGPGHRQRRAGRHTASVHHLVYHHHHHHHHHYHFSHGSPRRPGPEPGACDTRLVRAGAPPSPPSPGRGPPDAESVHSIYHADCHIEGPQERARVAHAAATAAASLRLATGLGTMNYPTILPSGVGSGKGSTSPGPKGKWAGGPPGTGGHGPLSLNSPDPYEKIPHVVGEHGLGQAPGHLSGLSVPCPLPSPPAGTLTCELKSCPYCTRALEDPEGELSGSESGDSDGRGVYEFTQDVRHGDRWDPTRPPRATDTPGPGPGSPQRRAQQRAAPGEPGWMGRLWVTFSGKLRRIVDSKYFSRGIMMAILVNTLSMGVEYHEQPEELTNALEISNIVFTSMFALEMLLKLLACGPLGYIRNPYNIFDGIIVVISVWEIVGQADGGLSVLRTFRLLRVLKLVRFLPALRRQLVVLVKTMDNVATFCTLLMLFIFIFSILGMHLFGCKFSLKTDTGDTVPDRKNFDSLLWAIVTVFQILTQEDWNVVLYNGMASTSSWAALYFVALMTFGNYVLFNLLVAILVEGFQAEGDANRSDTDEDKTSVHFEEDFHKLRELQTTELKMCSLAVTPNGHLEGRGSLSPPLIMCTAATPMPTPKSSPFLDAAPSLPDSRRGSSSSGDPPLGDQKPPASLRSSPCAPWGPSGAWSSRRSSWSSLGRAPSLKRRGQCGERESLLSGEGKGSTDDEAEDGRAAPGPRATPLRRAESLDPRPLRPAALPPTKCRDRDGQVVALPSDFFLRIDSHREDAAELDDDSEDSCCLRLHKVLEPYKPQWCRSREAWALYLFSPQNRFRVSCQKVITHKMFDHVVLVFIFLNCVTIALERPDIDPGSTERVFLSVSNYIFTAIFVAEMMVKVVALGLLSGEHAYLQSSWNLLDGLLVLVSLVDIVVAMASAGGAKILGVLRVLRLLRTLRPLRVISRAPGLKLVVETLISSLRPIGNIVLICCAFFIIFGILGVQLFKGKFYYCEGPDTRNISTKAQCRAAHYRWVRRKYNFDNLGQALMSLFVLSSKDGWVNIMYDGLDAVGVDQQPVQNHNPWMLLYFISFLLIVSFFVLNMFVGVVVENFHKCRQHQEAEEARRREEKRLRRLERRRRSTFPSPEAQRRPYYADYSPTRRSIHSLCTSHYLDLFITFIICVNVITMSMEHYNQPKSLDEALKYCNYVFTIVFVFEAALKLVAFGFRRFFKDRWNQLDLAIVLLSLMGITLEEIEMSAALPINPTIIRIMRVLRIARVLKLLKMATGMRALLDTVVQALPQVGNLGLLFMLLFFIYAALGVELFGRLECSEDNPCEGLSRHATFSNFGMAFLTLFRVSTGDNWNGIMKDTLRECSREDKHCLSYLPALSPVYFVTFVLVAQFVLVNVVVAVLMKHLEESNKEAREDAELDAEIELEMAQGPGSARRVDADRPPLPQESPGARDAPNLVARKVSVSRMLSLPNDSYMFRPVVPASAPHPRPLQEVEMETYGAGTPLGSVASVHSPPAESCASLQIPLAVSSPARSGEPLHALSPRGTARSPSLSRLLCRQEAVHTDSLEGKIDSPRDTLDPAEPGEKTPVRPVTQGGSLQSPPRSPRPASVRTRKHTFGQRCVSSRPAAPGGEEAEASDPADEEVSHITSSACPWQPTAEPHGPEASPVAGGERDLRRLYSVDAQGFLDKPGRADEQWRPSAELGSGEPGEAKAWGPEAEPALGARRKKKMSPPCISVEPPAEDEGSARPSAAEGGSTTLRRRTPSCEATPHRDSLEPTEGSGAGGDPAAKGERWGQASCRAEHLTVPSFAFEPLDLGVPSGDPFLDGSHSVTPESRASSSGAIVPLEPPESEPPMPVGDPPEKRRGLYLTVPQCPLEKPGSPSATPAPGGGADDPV
Procedure, shortened: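 HEK293 cells stably expressing the T-type channel were kept under puromycin/geneticin selection with 10% FBS at 37 °C and 5% CO2. Cells were seeded at 4×10^4 per well and loaded with fluo3/AM plus 0.001% Pluronic F-127 in HEPES buffer (pH 7.4, 1.8 mM CaCl2) for 60 min at room temperature. The KCl depolarisation-evoked [Ca2+]i rise was read on FDSS6000.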

[3] = target: CYP3A4 (Homo sapiens, UniProt P08684); assay: Inhibition of recombinant human CYP3A4 expressed in baculosomes assessed as residual activity at 10 uM using vivid BOMCC/DBOMF/BOMR as substrate after 15 mins in presence of NADPH by fluorescence assay relative to control; format: ADME; settings: probe Vivid BOMCC/DBOMF/BOMR, read-out: Activity
Chain of CYP3A4 (P08684 whole entry, canonical isoform): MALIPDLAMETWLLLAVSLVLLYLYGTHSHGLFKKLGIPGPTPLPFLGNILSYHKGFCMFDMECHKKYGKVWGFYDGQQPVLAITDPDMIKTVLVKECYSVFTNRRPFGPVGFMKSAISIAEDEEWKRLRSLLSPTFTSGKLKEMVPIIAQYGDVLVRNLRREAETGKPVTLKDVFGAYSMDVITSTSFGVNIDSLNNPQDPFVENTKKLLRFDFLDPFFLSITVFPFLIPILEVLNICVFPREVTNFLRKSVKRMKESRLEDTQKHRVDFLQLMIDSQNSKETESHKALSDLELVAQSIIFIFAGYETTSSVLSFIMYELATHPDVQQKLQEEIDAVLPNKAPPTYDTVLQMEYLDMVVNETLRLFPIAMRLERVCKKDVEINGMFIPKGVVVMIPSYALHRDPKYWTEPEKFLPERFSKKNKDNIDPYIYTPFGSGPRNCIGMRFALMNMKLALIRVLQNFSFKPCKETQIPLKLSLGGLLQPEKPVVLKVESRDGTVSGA
Procedure, shortened: (§1)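 Test compounds at 10 μM were premixed with baculosome CYP plus a regeneration system. After 15 min at 37 °C, Vivid substrates and NADPH were added. Remaining enzyme activity was read by fluorescence and expressed as % of control, as mean ± SD of triplicates. Isoform-selective inhibitors served as positive controls.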

[4] = target: CYP2D6 (Homo sapiens, UniProt P10635); assay: Inhibition of recombinant human CYP2D6 expressed in baculosomes assessed as residual activity at 10 uM using vivid EOMCC/MOBFC as substrate after 15 mins in presence of NADPH by fluorescence assay relative to control; format: ADME; settings: probe Vivid EOMCC/MOBFC, read-out: Activity; procedure, shortened: as §1
Chain of CYP2D6 (P10635 whole entry): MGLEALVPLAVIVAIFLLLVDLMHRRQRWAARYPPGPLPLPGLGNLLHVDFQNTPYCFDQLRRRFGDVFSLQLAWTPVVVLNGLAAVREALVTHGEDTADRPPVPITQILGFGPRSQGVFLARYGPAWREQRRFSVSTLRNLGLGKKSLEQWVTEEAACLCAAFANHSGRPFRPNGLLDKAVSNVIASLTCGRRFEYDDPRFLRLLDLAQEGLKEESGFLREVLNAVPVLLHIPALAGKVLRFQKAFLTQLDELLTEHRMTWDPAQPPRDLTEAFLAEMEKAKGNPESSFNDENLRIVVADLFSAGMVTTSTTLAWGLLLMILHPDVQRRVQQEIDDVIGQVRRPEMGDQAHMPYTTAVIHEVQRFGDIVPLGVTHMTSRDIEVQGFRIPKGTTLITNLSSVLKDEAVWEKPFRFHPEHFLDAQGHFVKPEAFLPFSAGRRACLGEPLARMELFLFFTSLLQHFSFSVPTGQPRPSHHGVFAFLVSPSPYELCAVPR

[5] = target: T1, Voltage-dependent T-type calcium channel subunit alpha-1H; assay: Inhibition of Cav3.2 alpha1H (unknown origin) expressed in HEK293 cells by whole-cell patch clamp assay; format: cell-based
Procedure, shortened: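 Whole-cell patch clamp was done on T-type channel-expressing cells. Currents were evoked every 15 s by a 50-ms step from −100 mV to −30 mV. IC50 for peak current was obtained by fitting a dose-response curve and given ± SD.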

[6] = target: CYP2C9 (Homo sapiens, UniProt P11712); assay: Inhibition of recombinant human CYP2C9 expressed in baculosomes assessed as residual activity at 10 uM using vivid BOMCC/BOMF/OOMR as substrate after 15 mins in presence of NADPH by fluorescence assay relative to control; format: ADME; settings: probe Vivid BOMCC/BOMF/OOMR, read-out: Activity; procedure, shortened: as §1
Chain of CYP2C9 (P11712 whole entry): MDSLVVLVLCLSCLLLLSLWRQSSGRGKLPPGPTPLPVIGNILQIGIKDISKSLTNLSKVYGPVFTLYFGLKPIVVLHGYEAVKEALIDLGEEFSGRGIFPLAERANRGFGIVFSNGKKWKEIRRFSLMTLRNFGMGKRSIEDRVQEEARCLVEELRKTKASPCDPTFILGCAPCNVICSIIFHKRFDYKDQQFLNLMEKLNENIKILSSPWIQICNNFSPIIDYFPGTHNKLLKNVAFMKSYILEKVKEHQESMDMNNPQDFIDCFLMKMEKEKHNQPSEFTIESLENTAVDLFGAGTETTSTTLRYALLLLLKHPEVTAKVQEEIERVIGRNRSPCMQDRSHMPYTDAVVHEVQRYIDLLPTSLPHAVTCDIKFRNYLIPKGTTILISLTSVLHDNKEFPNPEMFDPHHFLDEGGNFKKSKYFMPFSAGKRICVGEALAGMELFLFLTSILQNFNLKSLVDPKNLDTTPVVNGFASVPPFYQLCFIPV

[7] = target: T2, CYP1A2 (Homo sapiens, UniProt P05177); assay: Inhibition of recombinant human CYP1A2 expressed in baculosomes assessed as residual activity at 10 uM using vivid EOMCC as substrate after 15 mins in presence of NADPH by fluorescence assay relative to control; format: ADME; settings: probe Vivid EOMCC, read-out: Activity; procedure, shortened: as §1
T2 sequence (P05177 whole entry): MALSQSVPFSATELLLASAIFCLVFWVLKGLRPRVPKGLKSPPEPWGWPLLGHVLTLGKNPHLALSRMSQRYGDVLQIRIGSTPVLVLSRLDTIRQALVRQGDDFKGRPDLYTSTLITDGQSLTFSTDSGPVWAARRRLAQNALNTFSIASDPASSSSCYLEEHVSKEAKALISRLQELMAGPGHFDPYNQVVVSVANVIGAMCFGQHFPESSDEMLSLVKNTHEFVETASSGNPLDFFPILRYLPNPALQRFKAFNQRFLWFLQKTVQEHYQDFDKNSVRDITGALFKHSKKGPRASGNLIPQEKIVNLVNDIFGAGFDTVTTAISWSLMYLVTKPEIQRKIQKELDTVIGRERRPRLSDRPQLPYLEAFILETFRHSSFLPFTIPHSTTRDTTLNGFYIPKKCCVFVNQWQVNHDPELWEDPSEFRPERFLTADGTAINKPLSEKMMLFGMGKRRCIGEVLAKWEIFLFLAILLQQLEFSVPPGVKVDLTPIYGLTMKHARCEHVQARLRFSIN

[8] = system: Rattus norvegicus; assay: Anti-algetic activity in rat streptozotocin-induced neuropathic pain model assessed as reduction in heat hypersensitivity at 100 mg/kg, po measured after 1 to 5 hrs; format: functional, organism-based
Procedure, shortened: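 Type 1 diabetes induced in rats by intraperitoneal STZ (65 mg/kg); after 4 weeks, neuropathic rats selected by blood glucose level and pain behaviour. Single oral dose of 100 mg/kg given to groups of 5 or 6 rats; heat hypersensitivity tested at 1, 3 and 5 h. Changes compared with pre-administration values by paired t-test.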

[9] = system: Rattus norvegicus; assay: Anti-algetic activity in rat streptozotocin-induced neuropathic pain model assessed as reduction in mechanical allodynia at 100 mg/kg, po measured after 1 to 5 hrs; format: functional, organism-based
Procedure, shortened: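 Rats made diabetic by intraperitoneal STZ (65 mg/kg); 4 weeks later, rats with established neuropathic pain chosen by blood glucose level and behavioural testing. Single oral 100 mg/kg dose given to groups of 5 or 6 rats. Mechanical allodynia measured with von Frey filaments at 1, 3 and 5 h; paired t-test against pre-administration values.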

[10] = Cmax in rat at 10 mg/kg, po; format: ADME, organism-based; design: dose 10 mg/kg, route oral; settings: in vivo
Procedure, shortened: (§2)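 Male rats dosed at 10 mg/kg, intravenously (n = 5) or orally (n = 4). Parameters taken from the plasma concentration-time curve and reported as mean ± SD. Brain-to-plasma ratio measured 2 h after dosing. Tmax given as median with range.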

[11] = system: Rattus norvegicus; assay: Anti-algetic activity in rat streptozotocin-induced neuropathic pain model assessed as reduction in heat hypersensitivity at 50 mg/kg, po measured after 3 hrs in presence of gabapentin; format: functional, organism-based
Procedure, shortened: (§3)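 Neuropathic pain was induced in rats by i.p. streptozotocin at 65 mg/kg and confirmed at 4 weeks by glucose and behaviour. Rats received a single oral 50 mg/kg dose, alone or together with gabapentin at 50 mg/kg (n = 6–7). Mechanical allodynia (von Frey) and heat hypersensitivity were tested at 1, 3 and 5 h. Paired t-test was used versus pre-dose.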

[12] = system: Rattus norvegicus; assay: Anti-algetic activity in rat streptozotocin-induced neuropathic pain model assessed as reduction in mechanical allodynia at 100 mg/kg, po measured after 3 hrs; format: functional, organism-based
Procedure, shortened: (§4)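 STZ-diabetic rats were made by i.p. streptozotocin at 65 mg/kg. After 4 weeks, rats with confirmed neuropathic pain were selected by blood glucose and behavioural testing. A single oral dose of 100 mg/kg was given (n = 5–6). Mechanical allodynia was tested by von Frey, and heat hypersensitivity was also assessed, at 1, 3 and 5 h. Comparison was against pre-dose values by paired t-test.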

[13] = Clearance in rat at 10 mg/kg, iv; format: ADME, organism-based; settings: in vivo; procedure, shortened: as §2
[14] = system: Rattus norvegicus; assay: Anti-algetic activity in rat streptozotocin-induced neuropathic pain model assessed as reduction in mechanical allodynia at 50 mg/kg, po measured after 1 to 5 hrs; format: functional, organism-based; procedure, shortened: as §3
[15] = AUClast in rat at 10 mg/kg, po; format: ADME, organism-based; design: dose 10 mg/kg, route oral, time 0 - last; settings: in vivo; procedure, shortened: as §2
[16] = AUClast in rat at 10 mg/kg, iv; format: ADME, organism-based; design: dose 10 mg/kg, route intravenous, time 0 - last; settings: in vivo; procedure, shortened: as §2
[17] = Ratio of drug level in brain to plasma in rat at 10 mg/kg, po measured at 2 hrs post dose; format: ADME, organism-based; settings: brain and plasma, read-out: BPR; procedure, shortened: as §2
[18] = Terminal half-life in rat at 10 mg/kg, po; format: ADME, organism-based; settings: in vivo, read-out: beta t1/2; procedure, shortened: as §2
[19] = system: Rattus norvegicus; assay: Anti-algetic activity in rat streptozotocin-induced neuropathic pain model assessed as reduction in heat hypersensitivity at 100 mg/kg, po measured after 3 hrs; format: functional, organism-based; procedure, shortened: as §4
[20] = system: Rattus norvegicus; assay: Anti-algetic activity in rat streptozotocin-induced neuropathic pain model assessed as reduction in heat hypersensitivity at 50 mg/kg, po measured after 1 to 5 hrs; format: functional, organism-based; procedure, shortened: as §3
[21] = Tmax in rat at 10 mg/kg, po; format: ADME, organism-based; settings: in vivo; procedure, shortened: as §2
[22] = Terminal half-life in rat at 10 mg/kg, iv; format: ADME, organism-based; settings: in vivo, read-out: beta t1/2; procedure, shortened: as §2
[23] = Ratio of drug level in brain to plasma in rat at 10 mg/kg, iv measured at 2 hrs post dose; format: ADME, organism-based; settings: brain and plasma, read-out: BPR; procedure, shortened: as §2
[24] = AUC (0 to infinity) in rat at 10 mg/kg, po; format: ADME, organism-based; design: dose 10 mg/kg, route oral, time infinity; settings: in vivo; procedure, shortened: as §2
[25] = AUC (0 to infinity) in rat at 10 mg/kg, iv; format: ADME, organism-based; design: dose 10 mg/kg, route intravenous, time infinity; settings: in vivo; procedure, shortened: as §2
[26] = Mean residence time in rat at 10 mg/kg, iv; format: ADME, organism-based; settings: in vivo; procedure, shortened: as §2
[27] = Oral bioavailability in rat at 10 mg/kg; format: ADME, organism-based; settings: in vivo; procedure, shortened: as §2

SMILES: Cc1c(CNS(=O)(=O)c2ccccc2)nn(-c2ccccc2)c1CC(C)C
- remaining at 0.5 h, 1 µM [1]: 0.26%
- inhibition [2]: 72%
- activity at 0.25 h, 10 µM [3]: 38.7%
- activity at 0.25 h, 10 µM [4]: 45.2%
- pIC50 [5]: 5.37
- activity at 0.25 h, 10 µM [6]: 45.2%

SMILES: CC(C)(C)n1nc(CN2Cc3ccccc3S2(=O)=O)cc1-c1ccccc1
- inhibition [2]: 18.7%

SMILES: CC(C)(C)n1nc(CN2Cc3ccccc3S2(=O)=O)cc1-c1ccc(F)cc1
- inhibition [2]: 23.1%

SMILES: CC(C)c1cc(CN2Cc3ccccc3S2(=O)=O)nn1C(C)(C)C
- activity at 0.25 h, 10 µM [7]: 123%
- remaining at 0.5 h, 1 µM [1]: 103%
- inhibition [2]: 68%
- activity at 0.25 h, 10 µM [3]: 52.1%
- activity at 0.25 h, 10 µM [4]: 78.8%
- pIC50 [5]: 5.43
- activity at 0.25 h, 10 µM [6]: 90.7%

SMILES: CC(C)(C)n1nc(CN2Cc3ccccc3S2(=O)=O)cc1-c1ccc(N2CCCCC2)cc1
- inhibition [2]: 16.3%

SMILES: CC(C)n1nc(CN2Cc3ccccc3S2(=O)=O)cc1-c1ccccc1
- inhibition [2]: 22.1%

SMILES: CC(C)c1cc(CN2Cc3ccccc3S2(=O)=O)nn1-c1ccccc1
- remaining at 0.5 h, 1 µM [1]: 4.69%
- inhibition [2]: 75.5%
- activity at 0.25 h, 10 µM [3]: 47.2%
- activity at 0.25 h, 10 µM [4]: 86.6%
- pIC50 [5]: 5.60
- activity at 0.25 h, 10 µM [6]: 14.2%

SMILES: CC(C)(C)n1nc(CN2Cc3ccccc3S2(=O)=O)cc1-c1ccc(C2CCCCC2)cc1
- inhibition [2]: 9.86%

SMILES: NCC1(CC(=O)O)CCCCC1
- Activity [8]: Active
- Activity [9]: inactive

SMILES: CC(C)n1nc(CN2Cc3ccccc3S2(=O)=O)cc1-c1ccc(F)cc1
- inhibition [2]: 16.5%

SMILES: CC(C)(C)n1nc(CN2Cc3ccccc3S2(=O)=O)cc1-c1ccc(C(F)(F)F)cc1
- inhibition [2]: 20.8%

SMILES: CC(C)Cc1cc(CN(C)S(=O)(=O)c2ccccc2)nn1-c1ccccc1
- remaining at 0.5 h, 1 µM [1]: 1.46%
- inhibition [2]: 54.2%

SMILES: CC(C)Cc1cc(CNS(=O)(=O)c2ccccc2)nn1-c1ccccc1
- remaining at 0.5 h, 1 µM [1]: 13.9%

SMILES: CC(C)c1cc(CN2Cc3ccccc3S2(=O)=O)nn1-c1c(Cl)cccc1Cl
- inhibition [2]: 29.5%

SMILES: CC(C)c1cc(CN2Cc3ccccc3S2(=O)=O)nn1-c1ccc(F)cc1
- activity at 0.25 h, 10 µM [7]: 110%
- Cmax [10]: 100 ng/mL
- remaining at 0.5 h, 1 µM [1]: 102%
- inhibition [2]: 71.6%
- Activity [11]: Active
- Activity [12]: inactive
- activity at 0.25 h, 10 µM [3]: 45.7%
- activity at 0.25 h, 10 µM [4]: 90.6%
- clearance [13]: 57.7 mL/min/kg
- Activity [14]: inactive
- AUC(0-t) [15]: 243 ng·h/mL
- AUC(0-t) [16]: 2630 ng·h/mL
- pIC50 [5]: 5.63
- Kp at 2 h [17]: 0.13
- half-life [18]: 1.96 h
- Activity [19]: inactive
- Activity [20]: inactive
- activity at 0.25 h, 10 µM [6]: 103%
- Tmax [21]: 2.5 h
- half-life [22]: 2.94 h
- Kp at 2 h [23]: 1.28
- AUC(0-inf) [24]: 274 ng·h/mL
- AUC(0-inf) [25]: 2980 ng·h/mL
- MRT [26]: 1.7 h
- bioavailability [27]: 9.2%
